Key:
[1] = tested on: Human immunodeficiency virus 1; assay: In Vitro anti HIV activity was evaluated in HIV cytopathic assay in MT-4 cells; format: functional; conditions: Human immunodeficiency virus 1, MT4; read-out: ED50 (the source's name)
Outline: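 HIV cytopathic assay in MT-4 cells; protection quantified with vital dye XTT; ED50 calculated from percent cytoprotection per compound.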

[2] = Dissociation constant was measured; format: physicochemical
[3] = molecular target: Human immunodeficiency virus type 1 protease (Human immunodeficiency virus 1, UniProt Q72874); assay: Inhibitory activity against HIV protease expressed in Escherichia coli
Outline: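 HIV-1 protease cloned and heterologously expressed in E. coli; Ki determined by fluorometric enzyme assay.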

[4] = tested on: Human immunodeficiency virus 1; assay: Compound was evaluated for Antiviral activity against HIV-1; format: functional; conditions: read-out: ED50 (the source's name)
Outline: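 HIV cytopathic assay in MT-4 cells; cell protection read out with the vital dye XTT. ED50 taken as the 50% inhibitory concentration, calculated from percent cytoprotection for each compound.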

Structure (SMILES)	EC50 [1] [µM]	pKa [2]	Ki [3] [µM]	EC50 [4] [µM]
CNC(=O)[C@@H](NC(=O)[C@H](OCc1ccccc1)[C@H](O)[C@@H](O)[C@@H](OCc1ccccc1)C(=O)N[C@H](C(=O)NC)C(C)C)C(C)C	1.3	–	–	–
C=CCS[C@@H](C(=O)NC1c2ccccc2C[C@H]1O)[C@H](O)[C@@H](O)[C@@H](SCC=C)C(=O)N[C@H]1c2ccccc2C[C@H]1O (stereo not given in full)	> 10	9.8	0.016	–
CNC(=O)[C@@H](NC(=O)[C@H](Sc1ccccc1)[C@H](O)[C@@H](O)[C@@H](Sc1ccccc1)C(=O)N[C@H](C(=O)NC)C(C)C)C(C)C	6.3	6.6	0.0018	–
CNC(=O)[C@@H](NC(=O)[C@H](Sc1ccccc1F)[C@H](O)[C@@H](O)[C@@H](Sc1ccccc1F)C(=O)N[C@H](C(=O)NC)C(C)C)C(C)C	3.6	6	0.00057	–
O=C(NC1c2ccccc2C[C@H]1O)[C@H](OCc1ccccc1)[C@H](O)[C@@H](O)[C@@H](OCc1ccccc1)C(=O)N[C@H]1c2ccccc2C[C@H]1O (stereo not given in full)	0.096	–	–	–
O=C(NC1c2ccccc2C[C@H]1O)[C@H](SCc1ccccc1)[C@H](O)[C@@H](O)[C@@H](SCc1ccccc1)C(=O)N[C@H]1c2ccccc2C[C@H]1O (stereo not given in full)	1.1	9.7	0.0028	–
O=C(NC1c2ccccc2C[C@H]1O)[C@H](Sc1cccs1)[C@H](O)[C@@H](O)[C@@H](Sc1cccs1)C(=O)N[C@H]1c2ccccc2C[C@H]1O (stereo not given in full)	0.027	6.4	0.0005	–
CNC(=O)[C@@H](NC(=O)[C@H](Sc1cccs1)[C@H](O)[C@@H](O)[C@@H](Sc1cccs1)C(=O)N[C@H](C(=O)NC)C(C)C)C(C)C	4.2	6.4	0.001	–
O=C(NC1c2ccccc2C[C@H]1O)[C@H](Sc1ccccc1F)[C@H](O)[C@@H](O)[C@@H](Sc1ccccc1F)C(=O)N[C@H]1c2ccccc2C[C@H]1O (stereo not given in full)	0.11	6	0.0023	–
O=C(NC1c2ccccc2C[C@H]1O)[C@H](Sc1ccccc1)[C@H](O)[C@@H](O)[C@@H](Sc1ccccc1)C(=O)N[C@H]1c2ccccc2C[C@H]1O (stereo not given in full)	0.26	6.6	0.0018	–
O=C(NC1c2ccccc2C[C@H]1O)[C@H](SCc1ccccc1F)[C@H](O)[C@@H](O)[C@@H](SCc1ccccc1F)C(=O)N[C@H]1c2ccccc2C[C@H]1O (stereo not given in full)	0.21	9.2	0.0043	–
O=C(NC1c2ccccc2C[C@H]1O)[C@H](Sc1ccccn1)[C@H](O)[C@@H](O)[C@@H](Sc1ccccn1)C(=O)N[C@H]1c2ccccc2C[C@H]1O (stereo not given in full)	> 10	9.6	0.285	–
CC(C)(C)NC(=O)[C@@H]1CN(Cc2cccnc2)CCN1C[C@@H](O)C[C@@H](Cc1ccccc1)C(=O)N[C@H]1c2ccccc2C[C@H]1O [INDINAVIR]	–	–	–	0.073
Cc1c(O)cccc1C(=O)N[C@@H](CSc1ccccc1)[C@H](O)CN1C[C@H]2CCCC[C@H]2C[C@H]1C(=O)NC(C)(C)C [NELFINAVIR]	–	–	–	0.056
CC(C)c1nc(CN(C)C(=O)N[C@H](C(=O)N[C@@H](Cc2ccccc2)C[C@H](O)[C@H](Cc2ccccc2)NC(=O)OCc2cncs2)C(C)C)cs1 [RITONAVIR]	–	–	–	0.055
